An excerpt weighted towards active compounds, which were near 4.6% of everything screened.
OX1R antag-1: antagonists of human orexin 1 receptor (OX1R) | Orexin/Hypocretin receptor type 1 (Homo sapiens), O43613 | OX1R-expressing cells, FRET antagonist read-out | inhibition, % at 6.6 µM | 330,000 compounds, 1.8% hits; in the data active means inhibition mostly above about 38%, no sharp cut-off; inactive means mostly below about 40%;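 further: 0% = agonist challenge alone and 100% = reference antagonist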
Target sequence (O43613 whole entry, looked up): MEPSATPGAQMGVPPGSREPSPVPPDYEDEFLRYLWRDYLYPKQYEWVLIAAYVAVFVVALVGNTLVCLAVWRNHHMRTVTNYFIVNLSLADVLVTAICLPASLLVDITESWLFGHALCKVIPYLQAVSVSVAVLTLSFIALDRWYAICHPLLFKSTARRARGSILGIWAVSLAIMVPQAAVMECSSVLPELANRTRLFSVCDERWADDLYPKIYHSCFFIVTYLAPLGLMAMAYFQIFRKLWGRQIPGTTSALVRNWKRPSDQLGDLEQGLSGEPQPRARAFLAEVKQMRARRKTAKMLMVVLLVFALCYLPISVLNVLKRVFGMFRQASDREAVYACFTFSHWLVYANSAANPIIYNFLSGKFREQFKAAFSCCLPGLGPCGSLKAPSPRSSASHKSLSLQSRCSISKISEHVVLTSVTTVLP
CHO parental Ca: ATP-evoked calcium signal inhibitors, parental CHO, primary screen, counter-screen for OX1R antagonist project, cell-based, fluorescence, Fluo-8 calcium dye; parental CHO-K1, ATP-induced calcium, Fluo-8 fluorescence; AID 463079, 2010; 330,000 compounds, 0.63% hits; inhibition, % at 5.6 µM;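 active means inhibition above that plate's mean sample inhibition plus 3 SD, cut at about 26% in these data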;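 further: 0% = ATP-challenged DMSO wells and 100% = DMSO wells without ATP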
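Material: parental CHO cells / Compound: single nominal dose of 5.6 µM per compound / Signal: Fluo-8 fluorescence / Replicates: singlicate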
TAAR1 antag: human TAAR1 antagonists, primary screen, Fluo-8 calcium fluorescence, CHO RD-HGA16 cells. antagonist. AID 624466, 2012. inhibition, % at 3 µM. 360,000 compounds, 1.5% hits. Trace amine-associated receptor 1 (Homo sapiens), Q96RJ0;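 active means inhibition above a per-plate cutoff, the mean inhibition of test compounds on that plate plus 3 SD, cut at about 49% in these data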;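 further: 0% = DMSO plus EC80 beta-PEA response and 100% = DMSO alone without agonist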
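Assay system: RD-HGA16 CHO cells with stable hTAAR1 and Gα16 / Reagent: EC80 β-phenethylamine stimulus / Doses: 3 µM, single point / Timing: dye loading 75 min at 37 °C, then 30 min room temperature / Measured by: Fluo-8 intracellular calcium dye fluorescence, real-time kinetic reads / Controls: vehicle wells and EC80 agonist wells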
TAAR1 ag: human TAAR1 agonists, primary screen, Fluo-8 calcium fluorescence, CHO RD-HGA16 cells; Trace amine-associated receptor 1 (Homo sapiens), Q96RJ0; vehicle wells 0%, saturating PEA agonist 100%; activation, % at 3 µM; 360,000 compounds, 0.99% hits; AID 624467, 2012;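 active means activation above the mean activation of all test compounds in the run plus 3 SD, cut at about 38% in these data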
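Repeats: no replicates (n 1) | Material: CHO-derived RD-HGA16 cells with stable Gα16 and human TAAR1 | Technique: Kinetic Fluo-8 calcium fluorescence | Schedule: 17-24 h seeding, 75 min 37 °C dye, 30 min RT | Evaluation: % activation from peak over basal fluorescence ratio, DMSO-to-PEA scaled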
GPR7 antag: GPR7 receptor antagonists, primary screen, cell-based, fluorescence, single concentration; Neuropeptides B/W receptor type 1 (Homo sapiens), P48145; GPR7-expressing cells, fluorescence antagonist assay; inhibition, % at 4.4 µM; 290,000 compounds, 1.1% hits; AID 1861, 2009; in the data active means inhibition above about 16%, passing the limit was not always enough;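 further: cells stimulated with the agonist NPW; 0% = agonist with vehicle and 100% = vehicle without agonist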
OX1R antag-2: OX1R (HCRTR1) antagonists, primary screen, fluorescence, CHO/OX1R cells, Fluo-8 calcium, orexin A; Orexin/Hypocretin receptor type 1 (Homo sapiens), O43613; Fluo-8 calcium fluorescence; inhibition, % at 5 µM; 330,000 compounds, 0.43% hits; AID 434989, 2010;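 active means inhibition above its plate's threshold, mean inhibition of all tested compounds on the plate plus 3 SD, cut at about 37% in these data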;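 further: 0% = orexin A challenge wells and 100% = SB-334867-A antagonist wells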
* marks the source's active call; other numbers are inactive results; / = no result shown.

SMILES	OX1R antag-1	CHO parental Ca	TAAR1 antag	TAAR1 ag	GPR7 antag	OX1R antag-2
COc1ccc(S(=O)(=O)N(CC(=O)NC2CCCC2)c2ccccc2OC)cc1	45	-15	-4	1	-10	-20
COc1ccc(-c2cn(Cc3ccc4c(c3)C(=O)c3ccccc3C4=O)nn2)cc1	9	-8	7	8	2	-4
O=C(NCc1ccc2c(c1)OCO2)C(=O)NCC1OCCN1S(=O)(=O)c1ccc(Cl)cc1 (stereo unspecified)	8	-14	-18	2	3	-30
O=C1c2ccccc2-c2nccnc21	111*	-4	9	7	4	-8
COc1cc(CCc2ccccc2)c(C(=O)O)c(O)c1C/C=C(/C)CCC=C(C)C	15	46*	53*	-1	/	23
COc1ccc(N2CCN(C(=O)COC(=O)CCOc3ccccc3C)CC2)cc1	16	-18	-15	6	/	-18
O=C(COC(=O)c1ccc([N+](=O)[O-])o1)Nc1ccc(Br)cc1F	28*	0	16	-3	/	-7
COc1cccc(N(C(=O)c2snc(C(N)=O)c2N)C(C(=O)NCc2ccccc2)c2ccc(O)cc2)c1 (stereo unspecified)	2	-2	54*	9	-2	-1
O=C(Nc1cccc(Cl)c1)C1C2CCC3C(CCC21)C3(Cl)Cl (stereo unspecified)	35	-16	14	4	42*	4
COc1ccccc1N1CCN(c2ccc3c(c2)S(=O)(=O)c2cccc(C(=O)NCc4ccc(F)cc4)c2C3=O)CC1	/	/	57*	8	/	/
CN(CCCC(=O)NCCc1ccccc1)S(=O)(=O)c1ccc([N+](=O)[O-])cc1	46*	-12	2	5	0	-7
CN1C[C@@H]2[C@@H]3C(=O)N(Cc4ccccc4)C(=O)[C@@H]3[C@](C)(C1=O)N2C(=O)c1ccc(F)cc1	/	/	15	10	/	/
CCOc1ccccc1NC(=O)C1CCCN(S(=O)(=O)c2ccc3c(c2)CCCN3C(C)=O)C1 (stereo unspecified)	/	/	-4	1	/	/
CCn1c2ccccc2c2cc(NC(=O)c3cccc([N+](=O)[O-])c3)ccc21	76*	-6	-10	1	/	17
NC(CCc1ccccc1)c1csc(Nc2ccc(C(=O)c3ccccc3)cc2)n1 (stereo unspecified)	/	/	34	41*	/	/
Cc1nn(-c2ccccc2)c(N)c1N=O	61*	-6	-13	1	-2	-8
CCc1nc2c(OCc3cc(Cl)cc(Cl)c3)cccn2c1N(C)C(=O)c1ccc(C)cc1	/	/	-7	8	/	/
NC(Cc1ccc(C(F)(F)F)cc1)c1csc(Nc2cc(NCc3ccco3)ncn2)n1 (stereo unspecified)	/	/	29	38*	/	/
COc1cc(OC)c(/C=C2\C(=O)Nc3ccccc32)c(OC)c1	41*	-8	14	5	/	-14
OC(c1ccc(F)c(F)c1)c1nc(-c2ccccc2)cs1 (stereo unspecified)	/	/	-4	1	/	/
Cc1ccc(S(=O)(=O)Nc2ccncc2)c(C)c1	5	-10	-3	3	-4	-7
Fc1ccc(CCN2CCN=C2Nc2ccccc2)cc1	23	-2	15	23	/	-4
O=C(COC(=O)c1ccccc1-c1ccccc1[N+](=O)[O-])c1ccccc1	30	18	56*	10	-6	0
O=C1C2C3c4ccccc4C(c4ccccc43)[C@@H]2C(=O)N1c1cccnc1 (stereo partly specified)	25	-18	50*	9	3	-11
CC(=O)C1CCC2C3CCC4CC(=O)CCC4(C)C3C(O)CC12C (stereo unspecified)	/	/	-2	4	/	/
SMILES	OX1R antag-1	CHO parental Ca	TAAR1 antag	TAAR1 ag	GPR7 antag	OX1R antag-2
CCOC(=O)c1c(C)[nH]c(C)c1S(=O)(=O)NCc1ccc(OCC)cc1	16	-18	4	0	-15	-24
CCN(CC)C(=O)CN1C(=O)c2cccc3cccc1c23	45	1	-14	3	-8	10
CCOC(=O)N1CCC(N(CCN(C)C)C(=S)Nc2cc(C)ccc2C)CC1	-1	-10	4	2	-6	-5
CCOC(=O)c1sc(NC(=O)c2ccc(Br)o2)cc1C	45*	-19	6	5	-5	-26
CC(C)(C)Cc1nnc(NC(=O)Cc2cccs2)s1	19	-11	-4	5	-3	-29
COc1ccccc1NC(=O)C1=C(C)Nc2nnnn2C1c1cc(Br)ccc1OC (stereo unspecified)	9	4	0	48*	10	-12
COc1ccc(CN(C(=O)CSc2nnc(-c3ccccc3F)o2)c2ccc(F)cc2)cc1	33	26*	/	/	-22	7
c1csc(-c2nc3c4ccccc4c4ccccc4c3[nH]2)c1	63*	0	20	6	3	-8
Cc1ccccc1S(=O)(=O)Cc1ccc(C(=O)NC(C)c2ccc3c(c2)OCCO3)o1 (stereo unspecified)	15	-15	36	8	-10	-6
COc1ccccc1CNC(=O)C1CC(=O)N(c2ccc(C)c(C)c2)C1 (stereo unspecified)	6	-21	-6	14	7	22
COc1ccc(CCN(Cc2ccccn2)C(=S)Nc2ccccc2Cl)cc1OC	41*	-8	-39	0	18	-7
CC(=O)Nc1cc(-c2cccc(NS(C)(=O)=O)c2)cn2c(-c3ccccc3)cnc12	/	/	29	6	/	/
COc1ccc(-n2c(O)c(/C=N/NS(=O)(=O)c3ccc(C)c([N+](=O)[O-])c3)c3ccccc3c2=O)cc1OC	20	-15	38	42*	-12	-15
CC(CCC(C)C(C)(C)C)[C@@H]1CC[C@H]2C3C[C@H](OS(O)(=S)=S)[C@H]4C[C@H](OS(O)(=S)=S)[C@@H](OS(O)(=S)=S)C[C@]4(C)[C@H]3CC[C@]12C (stereo partly specified) (tested in a mixture with another compound)	66*	84*	/	/	/	101*
COc1ccc(-c2cc(-c3nnc(COC(=O)CC4CCCC4)o3)c3ccccc3n2)cc1OC	4	-2	29	4	-2	-27
COC(=O)[C@@H](Cc1ccccc1)NS(=O)(=O)N[C@H](Cc1ccccc1)C(=O)OC	/	/	13	9	/	/
